In ChEMBL document CHEMBL1145535, “Clonal diversity and resistance mechanisms in tetracycline-nonsusceptible Streptococcus pneumoniae isolates in Poland” (2007):
≈ marks a conversion by molar mass, not a printed value.

How the values were obtained:
Type in all cases: functional
Streptococcus pneumoniae [1] = assay: Antimicrobial susceptibility of tetracycline-resistant Streptococcus pneumoniae from respiratory tract disease patient assessed as percent resistant isolates
Method in brief: (§1)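 MICs determined for all tetracycline-resistant isolates by broth microdilution per CLSI recommendations. Agents tested included tetracycline, doxycycline, penicillin G, erythromycin and chloramphenicol. FDA breakpoints were applied to categorize tigecycline results.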

Streptococcus pneumoniae [2] = assay: Antimicrobial susceptibility of tetracycline-resistant Streptococcus pneumoniae from respiratory tract disease patient assessed as percent susceptible isolates; method in brief: as §1
Streptococcus pneumoniae [3] = assay: Antimicrobial activity against Streptococcus pneumoniae ATCC 49619
Method in brief: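 MICs determined by broth microdilution as recommended by CLSI. Agents tested included tetracycline, doxycycline, penicillin G, erythromycin and chloramphenicol. Tigecycline results were interpreted against FDA breakpoints.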

CCC[C@@H]1C[C@@H](C(=O)N[C@@H]([C@H]2O[C@H](SC)[C@H](O)[C@@H](O)[C@H]2O)[C@H](C)Cl)N(C)C1 [CLINDAMYCIN]
Activity (Streptococcus pneumoniae [1]): 23.1% | Activity (Streptococcus pneumoniae [2]): 76.9% | MIC50 (Streptococcus pneumoniae [3]): ≤ 0.03 µg/mL | MIC90 (Streptococcus pneumoniae [3]): > 4 µg/mL

CN(C)c1cc(NC(=O)CNC(C)(C)C)c(O)c2c1C[C@H]1C[C@H]3[C@H](N(C)C)C(O)=C(C(N)=O)C(=O)[C@@]3(O)C(O)=C1C2=O [TIGECYCLINE]
Activity (Streptococcus pneumoniae [2]): 100% | MIC50 (Streptococcus pneumoniae [3]): 0.015 µg/mL (≈ 0.0256 µM) | MIC90 (Streptococcus pneumoniae [3]): 0.03 µg/mL (≈ 0.0512 µM)

C[C@H]1COc2c(N3CCN(C)CC3)c(F)cc3c(=O)c(C(=O)O)cn1c23.C[C@H]1COc2c(N3CCN(C)CC3)c(F)cc3c(=O)c(C(=O)O)cn1c23.O [LEVOFLOXACIN]
Activity (Streptococcus pneumoniae [1]): 0.4% | Activity (Streptococcus pneumoniae [2]): 98.8% | MIC50 (Streptococcus pneumoniae [3]): 1 µg/mL | MIC90 (Streptococcus pneumoniae [3]): 1 µg/mL

CC1(C)S[C@@H]2[C@H](NC(=O)Cc3ccccc3)C(=O)N2[C@H]1C(=O)O [PENICILLIN G]
Activity (Streptococcus pneumoniae [1]): 14.9% | Activity (Streptococcus pneumoniae [2]): 74% | MIC50 (Streptococcus pneumoniae [3]): 0.015 µg/mL (≈ 0.0449 µM) | MIC90 (Streptococcus pneumoniae [3]): 2 µg/mL (≈ 5.98 µM)

CC[C@H]1OC(=O)[C@H](C)[C@@H](O[C@H]2C[C@@](C)(OC)[C@@H](O)[C@H](C)O2)[C@H](C)[C@@H](O[C@@H]2O[C@H](C)C[C@H](N(C)C)[C@H]2O)[C@](C)(O)C[C@@H](C)C(=O)[C@H](C)[C@@H](O)[C@]1(C)O [ERYTHROMYCIN]
Activity (Streptococcus pneumoniae [1]): 26.4% | Activity (Streptococcus pneumoniae [2]): 72.4% | MIC50 (Streptococcus pneumoniae [3]): ≤ 0.25 µg/mL | MIC90 (Streptococcus pneumoniae [3]): > 16 µg/mL

CC(=O)NC[C@H]1CN(c2ccc(N3CCOCC3)c(F)c2)C(=O)O1 [LINEZOLID]
Activity (Streptococcus pneumoniae [2]): 100% | MIC50 (Streptococcus pneumoniae [3]): 1 µg/mL (≈ 2.96 µM) | MIC90 (Streptococcus pneumoniae [3]): 1 µg/mL (≈ 2.96 µM)

C[C@H]1c2cccc(O)c2C(=O)C2=C(O)[C@]3(O)C(=O)C(C(N)=O)=C(O)[C@@H](N(C)C)[C@@H]3[C@@H](O)[C@@H]21.O [DOXYCYCLINE]
Activity (Streptococcus pneumoniae [1]): 25.2% | Activity (Streptococcus pneumoniae [2]): 19.9% | MIC50 (Streptococcus pneumoniae [3]): 4 µg/mL | MIC90 (Streptococcus pneumoniae [3]): 8 µg/mL

CN(C)[C@@H]1C(O)=C(C(N)=O)C(=O)[C@@]2(O)C(O)=C3C(=O)c4c(O)cccc4[C@@](C)(O)[C@H]3C[C@@H]12 [TETRACYCLINE]
Activity (Streptococcus pneumoniae [1]): 100% | MIC50 (Streptococcus pneumoniae [3]): 32 µg/mL (≈ 72 µM) | MIC90 (Streptococcus pneumoniae [3]): 64 µg/mL (≈ 144 µM)

CO/N=C(\C(=O)N[C@@H]1C(=O)N2C(C(=O)O)=C(COC(C)=O)CS[C@H]12)c1csc(N)n1 [CEFOTAXIME]
Activity (Streptococcus pneumoniae [1]): 2.1% | Activity (Streptococcus pneumoniae [2]): 93.8% | MIC50 (Streptococcus pneumoniae [3]): 0.015 µg/mL (≈ 0.0329 µM) | MIC90 (Streptococcus pneumoniae [3]): 1 µg/mL (≈ 2.2 µM)

O=C(N[C@H](CO)[C@H](O)c1ccc([N+](=O)[O-])cc1)C(Cl)Cl [CHLORAMPHENICOL]
Activity (Streptococcus pneumoniae [1]): 39.2% | Activity (Streptococcus pneumoniae [2]): 70.7% | MIC50 (Streptococcus pneumoniae [3]): 4 µg/mL (≈ 12.4 µM) | MIC90 (Streptococcus pneumoniae [3]): 16 µg/mL (≈ 49.5 µM)

C[C@@H](O)[C@H]1C(=O)N2C(C(=O)O)=C(S[C@@H]3CN[C@H](C(=O)N(C)C)C3)[C@H](C)[C@H]12 [MEROPENEM]
Activity (Streptococcus pneumoniae [1]): 0.4% | Activity (Streptococcus pneumoniae [2]): 86.8% | MIC50 (Streptococcus pneumoniae [3]): ≤ 0.015 µg/mL | MIC90 (Streptococcus pneumoniae [3]): 0.5 µg/mL (≈ 1.3 µM)

CO[C@H]1/C=C/O[C@@]2(C)Oc3c(C)c(O)c4c(O)c(c(/C=N/N5CCN(C)CC5)c(O)c4c3C2=O)NC(=O)/C(C)=C\C=C\[C@H](C)[C@H](O)[C@@H](C)[C@@H](O)[C@@H](C)[C@H](OC(C)=O)[C@@H]1C [RIFAMPIN]
Activity (Streptococcus pneumoniae [1]): 0.8% | Activity (Streptococcus pneumoniae [2]): 98.8% | MIC50 (Streptococcus pneumoniae [3]): ≤ 0.03 µg/mL | MIC90 (Streptococcus pneumoniae [3]): ≤ 0.03 µg/mL

CN[C@H](CC(C)C)C(=O)N[C@H]1C(=O)N[C@@H](CC(N)=O)C(=O)N[C@H]2C(=O)N[C@H]3C(=O)N[C@H](C(=O)N[C@H](C(=O)O)c4cc(O)cc(O)c4-c4cc3ccc4O)[C@H](O)c3ccc(c(Cl)c3)Oc3cc2cc(c3O[C@@H]2O[C@H](CO)[C@@H](O)[C@H](O)[C@H]2O[C@H]2C[C@](C)(N)[C@H](O)[C@H](C)O2)Oc2ccc(cc2Cl)[C@H]1O [VANCOMYCIN]
Activity (Streptococcus pneumoniae [2]): 100% | MIC50 (Streptococcus pneumoniae [3]): 0.25 µg/mL (≈ 0.173 µM) | MIC90 (Streptococcus pneumoniae [3]): 0.5 µg/mL (≈ 0.345 µM)

COc1cc(Cc2cnc(N)nc2N)cc(OC)c1OC [TRIMETHOPRIM]
Activity (Streptococcus pneumoniae [1]): 38.4% | Activity (Streptococcus pneumoniae [2]): 30.2% | MIC50 (Streptococcus pneumoniae [3]): 2 µg/mL (≈ 6.89 µM) | MIC90 (Streptococcus pneumoniae [3]): 8 µg/mL (≈ 27.6 µM)

CC[C@H]1OC(=O)[C@H](C)C(=O)[C@H](C)[C@@H](O[C@@H]2O[C@H](C)C[C@H](N(C)C)[C@H]2O)[C@](C)(OC)C[C@@H](C)C(=O)[C@H](C)[C@H]2N(CCCCn3cnc(-c4cccnc4)c3)C(=O)O[C@]12C [TELITHROMYCIN]
Activity (Streptococcus pneumoniae [1]): 0.4% | Activity (Streptococcus pneumoniae [2]): 98.8% | MIC50 (Streptococcus pneumoniae [3]): ≤ 0.015 µg/mL | MIC90 (Streptococcus pneumoniae [3]): ≤ 0.015 µg/mL

CN(C)c1ccc(O)c2c1C[C@H]1C[C@H]3[C@H](N(C)C)C(O)=C(C(N)=O)C(=O)[C@@]3(O)C(O)=C1C2=O [MINOCYCLINE]
Activity (Streptococcus pneumoniae [1]): 38.8% | Activity (Streptococcus pneumoniae [2]): 24.4% | MIC50 (Streptococcus pneumoniae [3]): 4 µg/mL (≈ 8.74 µM) | MIC90 (Streptococcus pneumoniae [3]): 8 µg/mL (≈ 17.5 µM)
